The test system of series [1] is Nakaseomyces glabratus. Briefly: Fungicidal against wild type Candida glabrata ATCC 90030 assessed as cell death at 5 to 10 uM measured upto 24 hrs by time-kill assay. As to conditions: dose 5-10 µM. The series is classed as functional, organism-based. In outline: (§1)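 Time-kill assay: C. albicans or C. glabrata cells at 1×10^5 CFU/ml incubated with compound at 5 or 10 μM. DMSO final concentration 1%. Viability followed over time.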

Series [2] in a line: Dissociation constant, pKa of the compound. Type of series: physicochemical.
Series [3] deals with T1, Plasma membrane ATPase 1 (Saccharomyces cerevisiae (strain ATCC 204508 / S288c) (Baker's yeast)) (UniProt P05030).
T1 sequence (whole entry): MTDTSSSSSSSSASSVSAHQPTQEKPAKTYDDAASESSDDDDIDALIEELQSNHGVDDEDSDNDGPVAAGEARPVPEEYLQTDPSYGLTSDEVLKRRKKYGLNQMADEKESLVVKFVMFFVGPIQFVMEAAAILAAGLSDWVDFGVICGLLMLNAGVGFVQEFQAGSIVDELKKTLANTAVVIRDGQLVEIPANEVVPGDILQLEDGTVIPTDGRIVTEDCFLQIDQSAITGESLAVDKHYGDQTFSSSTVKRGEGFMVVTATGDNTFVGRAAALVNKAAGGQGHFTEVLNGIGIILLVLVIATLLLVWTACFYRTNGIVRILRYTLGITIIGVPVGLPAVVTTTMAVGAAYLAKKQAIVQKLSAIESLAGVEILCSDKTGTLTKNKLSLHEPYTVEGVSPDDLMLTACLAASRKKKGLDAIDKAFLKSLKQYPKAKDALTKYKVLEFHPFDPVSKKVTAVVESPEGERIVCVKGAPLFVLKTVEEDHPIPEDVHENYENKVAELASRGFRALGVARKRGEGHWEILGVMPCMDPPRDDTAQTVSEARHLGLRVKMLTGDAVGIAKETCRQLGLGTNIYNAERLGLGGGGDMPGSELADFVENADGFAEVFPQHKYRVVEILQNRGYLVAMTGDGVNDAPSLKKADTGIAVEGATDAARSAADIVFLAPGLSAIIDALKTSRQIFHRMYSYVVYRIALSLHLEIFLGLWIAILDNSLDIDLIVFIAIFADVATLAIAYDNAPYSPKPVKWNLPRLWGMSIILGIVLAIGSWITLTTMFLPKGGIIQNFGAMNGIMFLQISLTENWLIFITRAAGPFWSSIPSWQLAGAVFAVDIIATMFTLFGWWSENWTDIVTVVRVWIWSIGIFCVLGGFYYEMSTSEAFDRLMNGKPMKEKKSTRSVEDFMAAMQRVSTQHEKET
The series can be described thus: Inhibition of Saccharomyces cerevisiae H+ ATPase pma1 isoform assessed as reduction in ATP hydrolysis rate at 10 uM measured upto 150 sec by measuring […] ATPase activity by spectrophotometry method. Summed up: (§2)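 S. cerevisiae plasma membranes containing H⁺-ATPase added to start the reaction in pH 7 buffer with 5 mM ATP. Compound added at the indicated times, final DMSO 1.1%. Initial ATP hydrolysis rate read spectrophotometrically by NADH-coupled assay with phosphoenolpyruvate regenerating ATP.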

The test system of series [4] is Candida albicans. Briefly: Fungicidal activity against Candida albicans SC5314 assessed as cell death at 5 to 10 uM measured upto 24 hrs by time-kill assay. The series is classed as functional, organism-based. The note with it: dose 5-10 µM. In outline:
as §1

The target in series [5] is T1, Plasma membrane ATPase 1 (Saccharomyces cerevisiae (strain ATCC 204508 / S288c) (Baker's yeast)). Briefly: Inhibition of Saccharomyces cerevisiae H+ ATPase pma1 isoform assessed as reduction in ATP hydrolysis rate at 100 uM measured upto 150 sec by measuring […] ATPase activity by spectrophotometry method. In outline:
as §2

Series [6] shares this target. The series can be described thus: Inhibition of Saccharomyces cerevisiae H+ ATPase pma1 isoform assessed as reduction in ATP hydrolysis rate at 50 uM measured upto 150 sec by measuring […] ATPase activity by spectrophotometry method. Summed up: as §2

Active and inactive are the calls of the source. The rule behind the calls is not given here.

In the case of `CCC(C)NCC(O)Cn1c2ccc(Cl)cc2c2cc(Cl)ccc21` (stereo not given), the outcome in series [1] and in series [4] was Active. Further, in series [2], the pKa (usually the pH at which an ionisable group is half protonated) worked out at 9.2. Besides, the inhibition entry in series [3] was “Active”.
Take `OC(Cn1ccnc1)Cn1c2ccc(Cl)cc2c2cc(Cl)ccc21` (stereo not given): the pKa in series [2] is 7.1. Besides, in series [5], the inhibition result is “Active”.
In turn, `CN1CCN(CC(O)Cn2c3ccc(Cl)cc3c3cc(Cl)ccc32)CC1` (stereo not given) registered a pKa in series [2] of 7.6.
As to `OC(CN1CCOCC1)Cn1c2ccc(Cl)cc2c2cc(Cl)ccc21` (stereo not given), the pKa in series [2] was found to be 6.6. In addition, the inhibition result in series [6] was “Active”.
With `OC(Cn1cncn1)Cn1c2ccc(Cl)cc2c2cc(Cl)ccc21` (stereo not given), the pKa in series [2] worked out at 2.7.

The values are drawn from ChEMBL document CHEMBL5252545, “Elucidation of antimicrobial activity and mechanism of action by N-substituted carbazole derivatives” (Bioorg Med Chem Lett, 2017).
